Tests used:
Mus musculus [1] = assay: Tested in vivo for the analgesic activity by measuring the delay in response to noxious heat stimuli (D'Amour-Smith tail-flick method) in mice upon subcutaneous administration; assay type: functional; settings: sc
Outline: (§1)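 Compounds were given as racemic hydrobromide salts. The vehicle, also used as the control in both the tail-flick and the phenylquinone writhing tests, was distilled water with a few drops of Tween 80.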

Mus musculus [2] = assay: Tested in vivo for the analgesic activity by measuring the inhibition of phenyl-p-quinone- induced writhing (PQW) in mice upon subcutaneous administration; 7.2-21.9; assay type: functional; settings: sc; outline: as §1
Opioid receptor = Opioid receptor (Rattus norvegicus, UniProt P33533+P34975+P33535); assay: Tested for In vitro binding constant for Opioid receptors by measuring the inhibition of stereospecific binding of [3H]naloxone in rat brain homogenates; assay type: tissue-based
Mus musculus [3] = assay: Tested in vivo for the analgesic activity by measuring the inhibition of phenyl-p-quinone- induced writhing (PQW) in mice upon subcutaneous administration; 0.20-0.36; assay type: functional; settings: sc; outline: as §1
Mus musculus [4] = assay: Tested in vivo for the analgesic activity by measuring the inhibition of phenyl-p-quinone- induced writhing (PQW) in mice upon subcutaneous administration; 3.2-4.4; assay type: functional; settings: sc; outline: as §1
Mus musculus [5] = assay: Tested in vivo for the analgesic activity by measuring the inhibition of phenyl-p-quinone- induced writhing (PQW) in mice upon subcutaneous administration; 2.6-3.4; assay type: functional; settings: sc; outline: as §1
Mus musculus [6] = assay: Tested in vivo for the analgesic activity by measuring the inhibition of phenyl-p-quinone- induced writhing (PQW) in mice upon subcutaneous administration; 2.2-2.7; assay type: functional; settings: sc; outline: as §1
Mus musculus [7] = assay: Tested in vivo for the analgesic activity by measuring the inhibition of phenyl-p-quinone- induced writhing (PQW) in mice upon subcutaneous administration; 2.1-2.9; assay type: functional; settings: sc; outline: as §1
Mus musculus [8] = assay: Tested in vivo for the analgesic activity by measuring the delay in response to noxious heat stimuli (D'Amour-Smith tail-flick method) in mice upon subcutaneous administration; 7.4-24.4; assay type: functional; settings: sc; outline: as §1
Mus musculus [9] = species on record: Mus musculus; assay: animal or person; settings: sc

Compound | ED50 (Mus musculus [1]) [mg/kg] | IC50 (Opioid receptor) [nM] | other results
CN1CCC2(c3ccc(O)cc3)CCC1C2 (stereo not drawn) | > 25 | 7290 | ED50 (Mus musculus [2]): 10.8 mg/kg
O=C(CCCN1CCC2(c3ccc(O)cc3)CCC1C2)c1ccc(F)cc1 (stereo not drawn) | > 25 | 268 | ED50 (Mus musculus [3]): 0.27 mg/kg
CCCN1CCC2(c3ccc(O)cc3)CCC1C2 (stereo not drawn) | > 25 | 6980 | ED50 (Mus musculus [4]): 3.7 mg/kg
Oc1ccc(C23CCC(C2)N(CC2CC2)CC3)cc1 (stereo not drawn) | > 25 | 2780 | ED50 (Mus musculus [5]): 3 mg/kg
Oc1ccc(C23CCC(C2)N(CCc2ccccc2)CC3)cc1 (stereo not drawn) | > 25 | 340 | ED50 (Mus musculus [6]): 2.5 mg/kg
CC(C)=CCN1CC[C@]2(C)c3cc(O)ccc3C[C@H]1[C@H]2C [(+)-PENTAZOCINE] | – | – | ED50 (Mus musculus [7]): 2.4 mg/kg; ED50 (Mus musculus [8]): 14.6 mg/kg
CN1CC[C@]23c4c5ccc(O)c4O[C@H]2[C@@H](O)C=C[C@H]3[C@H]1C5 [MORPHINE] | – | – | ED50 (Mus musculus [9]): 0.68 mg/kg

Source: ChEMBL document CHEMBL1121599, “Synthesis and analgesic activity of some 5-(4-hydroxyphenyl)-2-azabicyclo[3.2.1]octanes” (J Med Chem, 1980)
